Consider twelve molecules from ChEMBL document CHEMBL3352699 (J Med Chem, 2014).

In general, IC50 refers to the midpoint of a concentration-inhibition curve. A high value points to weaker potency. As a reminder, the logD is lipophilicity at a set pH, counting ionised and neutral species. A low value points to a more hydrophilic compound. Usually solubility stands for the concentration that dissolves in the medium under given conditions. Read a high solubility as much dissolved substance.

Values after ≈ are worked out from the molar mass of the structure shown.

Data set [1] concerns the target T1, Pyroglutamylated RF-amide peptide receptor (Homo sapiens, UniProt Q96P65).
T1 sequence (Q96P65 whole entry): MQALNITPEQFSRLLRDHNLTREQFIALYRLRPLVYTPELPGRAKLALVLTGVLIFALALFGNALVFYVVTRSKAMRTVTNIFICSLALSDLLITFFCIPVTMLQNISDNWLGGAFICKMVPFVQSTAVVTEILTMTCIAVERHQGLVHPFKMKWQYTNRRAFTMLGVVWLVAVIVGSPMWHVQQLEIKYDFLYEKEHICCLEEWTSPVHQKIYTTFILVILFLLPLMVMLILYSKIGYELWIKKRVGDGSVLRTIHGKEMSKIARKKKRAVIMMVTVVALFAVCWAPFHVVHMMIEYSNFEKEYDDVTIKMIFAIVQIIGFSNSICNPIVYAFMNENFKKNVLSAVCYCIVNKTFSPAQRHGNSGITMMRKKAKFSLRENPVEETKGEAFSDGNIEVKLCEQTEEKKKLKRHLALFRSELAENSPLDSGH
Description: Inhibition of human GPR103 receptor expressed in CHOK1 cells by IP-1 assay. In kind it is cell-based, CHO-K1. In short, it runs like this: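 Cryopreserved human QRFP/GPR103 receptor cell line thawed in stimulation buffer, preincubated with compound at 37 °C, 5% CO2, then stimulated with hQRFP43 at EC80 for 50 min at 37 °C. IP-1 read by HTRF (665/620 nm ratio). IC50 mean of N = 2−52 determinations, one to three replicates per concentration; CIR 2.0, MDR 2.8.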

Data set [2] can be described thus: Octanol-water partition coefficient, log D of the compound at pH 7.4 by shake flask method. The class given is physicochemical.
The target of a further data set is Cytochrome P450 2D6 (Homo sapiens, UniProt P10635). Description: Inhibition of human CYP2D6 after 20 to 50 mins by high-throughput fluorescence assay. In kind it is ADME.
Cytochrome P450 2D6, sequence (P10635 whole entry): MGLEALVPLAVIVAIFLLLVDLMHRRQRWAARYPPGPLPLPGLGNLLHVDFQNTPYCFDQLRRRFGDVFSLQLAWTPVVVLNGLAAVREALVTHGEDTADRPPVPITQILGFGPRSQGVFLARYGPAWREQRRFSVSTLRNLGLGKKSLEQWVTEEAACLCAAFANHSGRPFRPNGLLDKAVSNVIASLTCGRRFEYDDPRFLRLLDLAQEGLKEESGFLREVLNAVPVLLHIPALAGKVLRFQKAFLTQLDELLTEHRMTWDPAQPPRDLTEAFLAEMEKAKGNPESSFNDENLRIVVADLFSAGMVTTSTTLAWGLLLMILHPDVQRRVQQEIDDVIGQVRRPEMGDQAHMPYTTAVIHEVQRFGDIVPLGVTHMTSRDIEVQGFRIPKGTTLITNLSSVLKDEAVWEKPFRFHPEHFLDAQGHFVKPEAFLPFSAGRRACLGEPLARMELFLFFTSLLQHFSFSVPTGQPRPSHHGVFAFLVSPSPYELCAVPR
For data set [3], the target named is Voltage-gated inwardly rectifying potassium channel KCNH2 (Homo sapiens, UniProt Q12809). The data set is described as follows: Inhibition of human ERG expressed in CHO cells by electrophysiology assay. The class given is cell-based.
Voltage-gated inwardly rectifying potassium channel KCNH2, sequence (Q12809 whole entry): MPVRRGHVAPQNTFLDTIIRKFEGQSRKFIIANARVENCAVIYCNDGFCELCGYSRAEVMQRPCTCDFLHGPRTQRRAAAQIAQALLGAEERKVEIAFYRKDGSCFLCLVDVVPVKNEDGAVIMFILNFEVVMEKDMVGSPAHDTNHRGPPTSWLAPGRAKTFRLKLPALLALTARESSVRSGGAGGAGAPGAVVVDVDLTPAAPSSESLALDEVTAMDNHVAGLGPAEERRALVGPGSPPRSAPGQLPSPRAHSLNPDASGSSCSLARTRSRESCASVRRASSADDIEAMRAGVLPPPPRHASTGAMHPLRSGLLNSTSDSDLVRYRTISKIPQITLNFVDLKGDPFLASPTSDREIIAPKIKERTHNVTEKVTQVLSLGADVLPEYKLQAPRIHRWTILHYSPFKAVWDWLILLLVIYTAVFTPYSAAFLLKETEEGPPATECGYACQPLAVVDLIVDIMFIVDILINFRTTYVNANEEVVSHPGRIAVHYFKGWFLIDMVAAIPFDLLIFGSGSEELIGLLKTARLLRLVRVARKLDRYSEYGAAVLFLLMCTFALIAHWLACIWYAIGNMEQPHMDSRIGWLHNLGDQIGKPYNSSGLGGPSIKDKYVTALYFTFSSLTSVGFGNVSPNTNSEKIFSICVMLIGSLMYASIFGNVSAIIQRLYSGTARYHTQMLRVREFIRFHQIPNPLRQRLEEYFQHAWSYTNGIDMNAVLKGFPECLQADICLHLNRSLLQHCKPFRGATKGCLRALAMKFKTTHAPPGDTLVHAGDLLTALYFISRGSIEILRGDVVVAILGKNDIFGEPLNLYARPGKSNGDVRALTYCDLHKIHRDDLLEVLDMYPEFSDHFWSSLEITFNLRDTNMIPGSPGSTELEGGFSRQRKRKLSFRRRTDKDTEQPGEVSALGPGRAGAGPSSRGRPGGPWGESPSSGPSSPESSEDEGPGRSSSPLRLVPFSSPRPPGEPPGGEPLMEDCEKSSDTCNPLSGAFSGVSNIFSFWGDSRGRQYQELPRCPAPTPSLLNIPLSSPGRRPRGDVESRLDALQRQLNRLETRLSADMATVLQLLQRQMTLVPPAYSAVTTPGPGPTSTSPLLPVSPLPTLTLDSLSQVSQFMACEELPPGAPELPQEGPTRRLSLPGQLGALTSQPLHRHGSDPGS
A short description of data set [4]: Apparent permeability across apical to basolateral side in human Caco2 cells by LC-MS/MS analysis. In kind it is ADME, cell-based. The note with it: Caco-2, read-out: permeability.
Data set [5] addresses T1, Pyroglutamylated RF-amide peptide receptor. Description: Displacement of [125I]QRFP43 from human GPR103 receptor expressed in HEK cells after 90 mins incubation by scintillation counting. The class given is cell-based, HEK293. In short, it runs like this: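 HEK membranes overexpressing human GPR103 incubated with compound and 0.25 nM 125I-hQRFP43 in 50 mM Tris pH 7.4, 1 mM EDTA, 0.1% BSA at 30 °C for 90 min. Bound radioligand separated by vacuum filtration and counted by scintillation. IC50 mean of N = 2−5 determinations, one replicate per concentration; CIR 1.7, MDR 2.1.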
Background: In a radioligand displacement assay an active substance lowers the binding of a labelled ligand.

Data set [6] is described as follows: Intrinsic clearance in human hepatocytes measured per 10^6 cells. The class given is ADME, cell-based, Hepatocyte. Particulars: read-out: CLH; call rule not given here. The method, boiled down: (§1)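 Intrinsic clearance corrected for unspecific binding in the incubations. CIR 1.4 for human hepatocytes, 1.7 for human liver microsomes.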
The target of data set [7] is Potassium voltage-gated channel subfamily E member 1 (Homo sapiens, UniProt P15382). The data set is described as follows: Inhibition of human cardiac slowly activating delayed rectifier K+ channel expressed in CHO cells by electrophysiology assay. In kind it is cell-based.
Data set [8] in a line: Inhibition of mouse GPR103A receptor expressed in CHO cells by IP-1 assay. The class given is cell-based. The method, boiled down:
(§2)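 CHO cells overexpressing mouse GPR103A or GPR103B thawed in stimulation buffer, preincubated with compound at 37 °C, 5% CO2, then stimulated with hQRFP43 at EC80 for 50 min at 37 °C. IP-1 measured by HTRF (665/620 nm ratio).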

The nature of data set [9]: Inhibition of mouse GPR103B receptor expressed in CHO cells by IP-1 assay. The class given is cell-based. The method, boiled down:
as §2

The nature of data set [10]: Intrinsic clearance in human liver microsomes. The class given is ADME. Particulars: read-out: CLH. In short, it runs like this: as §1
(In general: Liver microsomes are a subcellular fraction often used to study metabolism.)

The nature of data set [11]: Solubility of the compound in HBSS buffer at pH 7.4 after 18 hrs by LC/MS/MS analysis. The class given is physicochemical.
Data set [12] concerns the target Sodium channel protein type 5 subunit alpha (Homo sapiens, UniProt Q14524). Description: Inhibition of human Nav1.5 expressed in CHO cells by electrophysiology assay. The class given is cell-based.
The next data set deals with Cytochrome P450 2C19 (Homo sapiens, UniProt P33261). Description: Inhibition of human recombinant CYP2C19 after 20 to 50 mins by high-throughput fluorescence assay. In kind it is ADME. Particulars: recombinant enzyme.
Cytochrome P450 2C19, sequence (P33261 whole entry): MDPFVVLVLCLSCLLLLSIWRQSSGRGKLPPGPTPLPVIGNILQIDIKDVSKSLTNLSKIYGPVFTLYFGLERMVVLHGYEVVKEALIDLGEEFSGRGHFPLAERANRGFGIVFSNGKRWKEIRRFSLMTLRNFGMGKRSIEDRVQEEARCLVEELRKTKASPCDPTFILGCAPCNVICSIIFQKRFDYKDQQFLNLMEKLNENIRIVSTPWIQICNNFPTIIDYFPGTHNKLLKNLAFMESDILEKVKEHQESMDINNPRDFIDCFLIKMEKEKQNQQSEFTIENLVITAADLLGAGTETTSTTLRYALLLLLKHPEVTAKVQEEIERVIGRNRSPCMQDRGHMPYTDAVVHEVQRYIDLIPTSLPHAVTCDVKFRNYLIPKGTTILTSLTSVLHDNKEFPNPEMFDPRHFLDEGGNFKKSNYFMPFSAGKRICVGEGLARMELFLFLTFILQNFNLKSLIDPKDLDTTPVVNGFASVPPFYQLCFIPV
Another data set has as its target Cytochrome P450 2C9 (Homo sapiens, UniProt P11712). The data set is described as follows: Inhibition of human recombinant CYP2C9 after 20 to 50 mins by high-throughput fluorescence assay. In kind it is ADME. Particulars: recombinant enzyme.
A further data set deals with T2, Cytochrome P450 2C8 (Homo sapiens, UniProt P10632).
T2 sequence (P10632 whole entry): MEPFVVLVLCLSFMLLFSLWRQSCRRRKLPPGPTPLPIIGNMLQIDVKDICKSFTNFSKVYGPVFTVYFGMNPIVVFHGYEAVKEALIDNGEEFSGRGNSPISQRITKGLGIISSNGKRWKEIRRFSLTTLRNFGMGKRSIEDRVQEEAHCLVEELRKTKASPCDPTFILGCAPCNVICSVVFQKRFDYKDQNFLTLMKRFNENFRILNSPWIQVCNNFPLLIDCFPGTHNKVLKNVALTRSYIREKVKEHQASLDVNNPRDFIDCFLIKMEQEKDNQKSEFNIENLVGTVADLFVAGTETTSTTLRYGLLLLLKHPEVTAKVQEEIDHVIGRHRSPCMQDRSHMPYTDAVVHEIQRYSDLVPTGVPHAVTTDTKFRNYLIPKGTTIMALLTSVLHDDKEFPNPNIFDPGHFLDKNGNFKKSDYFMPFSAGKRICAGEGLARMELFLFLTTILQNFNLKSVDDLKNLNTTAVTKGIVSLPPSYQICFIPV
Description: Inhibition of human recombinant CYP2C8 after 20 to 50 mins by high-throughput fluorescence assay. In kind it is ADME. Particulars: recombinant enzyme.

In the next data set the target is T3, Cytochrome P450 1A2 (Homo sapiens, UniProt P05177).
T3 sequence (P05177 whole entry): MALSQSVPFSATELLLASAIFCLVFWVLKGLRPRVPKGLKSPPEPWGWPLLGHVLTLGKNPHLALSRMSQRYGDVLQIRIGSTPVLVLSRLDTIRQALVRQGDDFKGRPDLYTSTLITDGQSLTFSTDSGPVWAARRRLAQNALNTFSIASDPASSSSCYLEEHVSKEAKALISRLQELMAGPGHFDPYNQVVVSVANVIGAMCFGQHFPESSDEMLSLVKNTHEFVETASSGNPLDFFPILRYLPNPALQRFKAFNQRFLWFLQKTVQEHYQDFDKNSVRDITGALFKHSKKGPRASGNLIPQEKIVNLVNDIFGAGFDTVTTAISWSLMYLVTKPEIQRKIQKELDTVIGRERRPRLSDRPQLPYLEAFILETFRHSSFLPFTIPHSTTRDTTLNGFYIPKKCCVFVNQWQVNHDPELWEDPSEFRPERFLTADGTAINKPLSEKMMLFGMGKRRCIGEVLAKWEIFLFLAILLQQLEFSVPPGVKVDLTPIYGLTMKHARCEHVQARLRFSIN
The data set is described as follows: Inhibition of human recombinant CYP1A2 after 20 to 50 mins by high-throughput fluorescence assay. In kind it is ADME. Particulars: recombinant enzyme.

In a further data set the target is Cytochrome P450 3A4 (Homo sapiens, UniProt P08684). The data set is described as follows: Inhibition of human recombinant CYP3A4 after 20 to 50 mins by high-throughput fluorescence assay. The class given is ADME. Particulars: recombinant enzyme.

Sodium channel protein type 5 subunit alpha, sequence (Q14524 whole entry): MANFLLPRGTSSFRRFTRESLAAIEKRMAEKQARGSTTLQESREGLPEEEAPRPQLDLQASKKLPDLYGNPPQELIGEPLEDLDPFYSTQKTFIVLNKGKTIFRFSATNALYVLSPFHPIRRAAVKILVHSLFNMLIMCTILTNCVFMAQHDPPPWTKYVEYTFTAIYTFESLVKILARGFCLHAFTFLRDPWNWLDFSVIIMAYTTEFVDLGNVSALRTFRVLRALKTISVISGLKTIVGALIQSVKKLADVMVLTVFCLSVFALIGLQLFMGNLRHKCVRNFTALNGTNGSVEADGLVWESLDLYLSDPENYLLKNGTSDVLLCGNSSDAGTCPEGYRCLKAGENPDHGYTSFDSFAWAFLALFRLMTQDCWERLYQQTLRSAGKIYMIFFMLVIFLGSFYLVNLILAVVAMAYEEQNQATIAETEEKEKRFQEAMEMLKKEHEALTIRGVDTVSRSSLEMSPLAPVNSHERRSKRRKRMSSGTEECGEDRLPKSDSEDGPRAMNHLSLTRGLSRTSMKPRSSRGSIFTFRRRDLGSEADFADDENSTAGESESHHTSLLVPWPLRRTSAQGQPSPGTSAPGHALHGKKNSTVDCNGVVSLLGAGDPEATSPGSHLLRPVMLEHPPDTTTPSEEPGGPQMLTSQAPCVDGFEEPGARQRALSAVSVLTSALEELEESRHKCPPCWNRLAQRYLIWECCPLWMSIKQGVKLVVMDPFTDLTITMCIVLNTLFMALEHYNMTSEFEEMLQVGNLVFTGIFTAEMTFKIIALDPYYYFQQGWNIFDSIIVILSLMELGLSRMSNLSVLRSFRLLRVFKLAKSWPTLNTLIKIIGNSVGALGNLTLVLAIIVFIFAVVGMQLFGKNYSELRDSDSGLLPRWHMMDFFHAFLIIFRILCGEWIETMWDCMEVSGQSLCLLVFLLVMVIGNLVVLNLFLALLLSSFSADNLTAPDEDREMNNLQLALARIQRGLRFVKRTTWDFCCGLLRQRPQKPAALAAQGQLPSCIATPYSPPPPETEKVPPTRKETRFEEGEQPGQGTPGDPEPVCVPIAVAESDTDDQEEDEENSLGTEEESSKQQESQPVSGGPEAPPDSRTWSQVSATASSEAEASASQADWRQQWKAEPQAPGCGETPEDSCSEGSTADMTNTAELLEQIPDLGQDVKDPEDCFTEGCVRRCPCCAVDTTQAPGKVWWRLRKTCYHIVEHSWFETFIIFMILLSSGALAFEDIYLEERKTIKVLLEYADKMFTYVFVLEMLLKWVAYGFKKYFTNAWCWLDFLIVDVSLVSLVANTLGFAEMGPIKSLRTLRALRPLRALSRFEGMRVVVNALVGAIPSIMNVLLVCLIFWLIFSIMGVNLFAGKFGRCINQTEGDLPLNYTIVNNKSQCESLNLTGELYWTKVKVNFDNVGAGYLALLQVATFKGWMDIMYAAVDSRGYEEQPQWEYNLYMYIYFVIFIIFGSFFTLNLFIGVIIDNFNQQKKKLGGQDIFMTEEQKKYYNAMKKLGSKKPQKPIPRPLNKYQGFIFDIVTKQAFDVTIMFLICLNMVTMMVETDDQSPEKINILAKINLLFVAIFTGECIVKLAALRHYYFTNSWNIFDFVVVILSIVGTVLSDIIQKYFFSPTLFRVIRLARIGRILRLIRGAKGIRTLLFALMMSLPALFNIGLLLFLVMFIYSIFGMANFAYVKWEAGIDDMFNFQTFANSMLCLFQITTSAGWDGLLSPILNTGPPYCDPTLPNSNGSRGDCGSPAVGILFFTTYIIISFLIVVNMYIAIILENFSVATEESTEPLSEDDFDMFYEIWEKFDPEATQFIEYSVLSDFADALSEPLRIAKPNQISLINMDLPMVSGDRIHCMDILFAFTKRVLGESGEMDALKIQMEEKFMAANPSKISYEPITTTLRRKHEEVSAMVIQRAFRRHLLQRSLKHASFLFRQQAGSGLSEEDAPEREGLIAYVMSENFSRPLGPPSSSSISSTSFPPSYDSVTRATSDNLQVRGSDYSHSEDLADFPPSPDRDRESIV
Cytochrome P450 2C9, sequence (P11712 whole entry): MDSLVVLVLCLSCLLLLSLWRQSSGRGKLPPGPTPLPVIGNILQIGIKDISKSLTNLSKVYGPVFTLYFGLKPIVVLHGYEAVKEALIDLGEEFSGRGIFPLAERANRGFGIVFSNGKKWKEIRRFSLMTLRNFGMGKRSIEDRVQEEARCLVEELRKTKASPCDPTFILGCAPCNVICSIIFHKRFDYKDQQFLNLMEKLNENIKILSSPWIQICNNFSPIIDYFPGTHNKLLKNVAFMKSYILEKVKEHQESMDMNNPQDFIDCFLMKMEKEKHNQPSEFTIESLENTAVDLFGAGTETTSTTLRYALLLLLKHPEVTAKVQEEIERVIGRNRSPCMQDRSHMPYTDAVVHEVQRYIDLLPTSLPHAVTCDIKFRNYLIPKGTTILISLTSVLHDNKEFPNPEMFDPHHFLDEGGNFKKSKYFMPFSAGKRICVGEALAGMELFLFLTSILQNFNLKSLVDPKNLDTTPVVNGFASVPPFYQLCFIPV

In turn, `CN(C)Cc1ccc2c(c1)CCN(C(=O)c1cc3cc(-c4ccccc4)ncc3n1C)C2` returned an IC50 in data set [1] greater than 41000 nM. Also, the logD in [2] was 3.
Consider `C#Cc1cc2cc(C(=O)N3CCc4cc(CN(C)C)ccc4C3)n(C)c2cn1`, for which inhibition in [1] was half-maximal at 6000 nM (IC50). This molecule also showed a logD in [2] of 1.2.
With `CN(C)Cc1ccc2c(c1)CCN(C(=O)c1cc3ccncc3n1C)C2`, the IC50 in [1] was found to be 2900 nM. Also, in data set [2], the logD turned out to be 0.9.
Take `CN(C)Cc1ccc2c(c1)CCN(C(=O)c1cc3cc(C(F)(F)F)ncc3n1C)C2`: in data set [1], half-maximal inhibition (IC50) was put at 3300 nM. The molecule also returned a logD in data set [2] of 1.8.
Molecule `CN(C)Cc1ccc2c(c1)CCN(C(=O)c1cc3cc(Cl)ncc3n1C)C2` returned an IC50 in [1] of 570 nM. In addition, the logD in data set [2] is 1.5.
For the molecule `CN(C)Cc1ccc2c(c1)CCN(C(=O)c1cc3cc(Cl)ccc3n1C)C2`, the IC50 came out at 2900 nM against Cytochrome P450 2D6; 4900 nM in data set [3]; 70 nM in data set [1]; 70 nM in [5]; 10500 nM in data set [7]; 90 nM in data set [8]. Also, the IC50 came out at 80 nM in data set [9] and 10300 nM in data set [12]. Moreover, the Papp A→B in data set [4] amounted to 7.8 ×10⁻⁶ cm/s. For the same molecule, the hepatocyte CLint in [6] came to 40 µL/min/1e6 cells. Further, the microsomal CLint in [10] was 156 µL/min/mg. In data set [11], this molecule registered a solubility at 18 h of 62 µM (≈ 23.7 µg/mL). For the same molecule, the logD in [2] was 3.
Regarding `CC1c2ccc(CN(C)C)cc2CCN1C(=O)c1cc2cc(Br)ncc2n1C` (racemic), the IC50 in [1] turned out to be 500 nM. In addition, the logD in [2] was 2.2.
Consider `CN(C)Cc1ccc2c(c1)CCN(C(=O)c1cc3cc(I)ncc3n1C)C2`, for which, in data set [1], the IC50 came to 130 nM. In addition, in [2], the logD is 2.
The like results for `CC1Cc2cc(CN(C)C)ccc2CN1C(=O)c1cc2cc(Br)ncc2n1C` (racemic) were, in that order, 710 nM and 2.1.
On to `CN(C)Cc1ccc2c(c1)CCN(C(=O)c1cc3cc(Br)ncc3n1C)C2`, for which the IC50 against Cytochrome P450 2D6 is greater than 20000 nM; in [1], 240 nM; in data set [5] it was 280 nM; in data set [7], greater than 33000 nM; in data set [8], 330 nM; in data set [9], 100 nM. In addition, the IC50 in data set [12] was greater than 33000 nM. For the same molecule, the “inhibition (INH)” value on Cytochrome P450 2C19, on Cytochrome P450 2C9, at Cytochrome P450 2C8, at Cytochrome P450 1A2 and at Cytochrome P450 3A4 was “Not Active” throughout. For the same molecule, the Papp A→B in data set [4] turned out to be 13.2 ×10⁻⁶ cm/s. In addition, the hepatocyte CLint in [6] was 5.3 µL/min/1e6 cells. Besides, the microsomal CLint in data set [10] was 16 µL/min/mg. For the same molecule, the solubility at 18 h in [11] was greater than 1000 µM. The same molecule yielded a logD in data set [2] of 1.7.
Consider `CC1CN(C(=O)c2cc3cc(Br)ncc3n2C)Cc2ccc(CN(C)C)cc21` (racemic), for which the IC50 in data set [1] came to 110 nM. The same molecule yielded a logD in data set [2] of 2.1.
On to `Cc1cc2cc(C(=O)N3CCc4cc(CN(C)C)ccc4C3)n(C)c2cn1`, for which, in data set [1], it took 18900 nM to reach half-maximal inhibition (IC50). Further, in data set [2], the logD is 1.3.
